Screening data from PubChem BioAssay.
The list is not random: actives were taken first. Their share in the collection is about 3.3%.
Statin myotox sup: protects C2C12 myotubes from simvastatin toxicity | ATP luminescence, 48 h; scaled: DMSO 0, geranylgeraniol control 100 | rescue of ATP level, % at 7.49 µM | 330,000 compounds, 0.78% hits | AID 602340;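 active = mean ATP rescue above about 67%, or every replicate alone reaching that limit, limit read from the data, passing the limit was not always enough; inconclusive = no clear call, values can overlap the other calls; inactive = mean under the limit and some replicate under it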;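 also: myotubes were challenged with 10 µM simvastatin during compound exposure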
E-selectin induc: E-selectin induction on HUVECs | 260,000 compounds, 0.37% hits | HUVEC E-selectin immunofluorescence imaging; normalized: neutral wells 0, TNF-alpha wells 100 | activation, % at 7.58 µM;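 active = mean E-selectin-positive cell signal at least 10% of the positive control, reached in at least 60% of replicates, without over 20% cell loss; inconclusive = no rule given, readout overlaps actives, possibly toxicity-flagged; inactive = the rest, including those meeting only one limit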
Target sequence (P16581 whole entry, looked up): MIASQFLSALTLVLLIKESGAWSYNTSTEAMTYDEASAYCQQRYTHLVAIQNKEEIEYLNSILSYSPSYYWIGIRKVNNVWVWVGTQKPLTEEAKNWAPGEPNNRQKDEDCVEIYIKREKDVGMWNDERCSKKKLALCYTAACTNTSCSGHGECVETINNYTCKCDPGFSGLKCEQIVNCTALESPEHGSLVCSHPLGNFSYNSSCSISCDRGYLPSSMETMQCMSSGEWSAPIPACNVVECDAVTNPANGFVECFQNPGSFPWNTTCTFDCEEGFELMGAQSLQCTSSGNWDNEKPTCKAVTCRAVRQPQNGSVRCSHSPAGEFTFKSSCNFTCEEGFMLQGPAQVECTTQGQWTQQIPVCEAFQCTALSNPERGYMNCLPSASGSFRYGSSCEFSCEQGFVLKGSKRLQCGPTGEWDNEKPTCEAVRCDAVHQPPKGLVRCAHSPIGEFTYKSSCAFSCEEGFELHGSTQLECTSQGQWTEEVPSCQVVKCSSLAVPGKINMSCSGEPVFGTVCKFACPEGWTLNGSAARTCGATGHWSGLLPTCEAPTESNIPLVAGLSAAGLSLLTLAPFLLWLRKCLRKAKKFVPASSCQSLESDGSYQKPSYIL
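Test system: HUVEC | Signal: Immunofluorescence imaging | Read-out: Percent E-selectin-positive cells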
Xi reactivation: reactivates the inactive X chromosome in mouse fibroblasts; XiGFP mouse fibroblasts, % GFP-positive cells imaging, 3 d; cells co-treated with 5-aza-dC sensitizer; scaled so ellipticine positive control = 100%; activation, % at 7.58 µM; 360,000 compounds, 0.055% hits; AID 743238;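 active = mean normalized replicate activation at least 10% and every replicate at or above 10%; inconclusive = only one of the two criteria met; inactive = mean below 10% and not all replicates reach 10%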
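System: SV40-immortalized XiGFP fibroblast cells, line 68-5-11 / Incubation: 3-day compound exposure, then 15 min fixation at room temperature / Compound: single concentration per compound, delivered by pin transfer / Buffer or medium: DMEM plus 5-aza-dC sensitizer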
DENV2 CPE rescue: DENV2-induced cell death inhibition. CPE inhibition, % at 9.99 µM. DENV2-infected cells, cytopathic effect rescue, plate reader. 350,000 compounds, 1.7% hits. AID 651640; in the data active = CPE inhibition above about 20%, passing the limit was not always enough; inconclusive = no clear call, values can overlap the other calls; tested in BHK-21 cells
FGF22 binding: shifts melting point of recombinant human FGF22; AID 651658; activity (Tm shift, normalised), % at 9.99 µM; Q9HCT0; 340,000 compounds, 1.5% hits; recombinant FGF22 thermal shift, SYPRO orange fluorescence; percent of sucrose octasulfate shift, DMSO zero;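 active = mean Tm shift, scaled 0 neutral to 100 positive control, at about 1.3% or above, every replicate too, limit read from the data; inconclusive = no clear call, values can overlap the other calls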
Target sequence (Q9HCT0 whole entry, looked up): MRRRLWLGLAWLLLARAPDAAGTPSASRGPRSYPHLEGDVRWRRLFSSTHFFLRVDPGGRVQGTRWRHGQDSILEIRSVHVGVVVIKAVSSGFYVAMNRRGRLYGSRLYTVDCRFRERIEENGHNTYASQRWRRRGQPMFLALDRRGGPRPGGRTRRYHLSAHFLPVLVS
PglD DTNB: inhibitors of Campylobacter jejuni PglD acetyltransferase; purified PglD enzyme, DTNB colorimetric CoA detection; inhibition, % at 12.5 µM; 360,000 compounds, 0.098% hits; in the data active = inhibition above about 16%, passing the limit was not always enough; inconclusive = no clear call, values can overlap the other calls
Large screens that a line does not name were inactive.

Fc1ccccc1NC(=S)NCCc1ccccc1	Statin myotox sup 156 (no result: E-selectin induc, Xi reactivation, DENV2 CPE rescue, FGF22 binding)
O=C(NCCc1c[nH]c2ccccc12)/C(=C\c1cccnc1)NC(=O)c1ccccc1Br	DENV2 CPE rescue 41
C[C@@H]1CCCCO[C@H](CN(C)C(=O)c2ccncc2)[C@@H](C)CN([C@@H](C)CO)C(=O)c2cc(NC(=O)c3ccccc3)ccc2O1	none (no result: Statin myotox sup)
C[C@@H]1CN([C@@H](C)CO)C(=O)c2cc(NC(=O)Nc3ccc4c(c3)OCO4)ccc2O[C@H]1CN(C)C(=O)NC1CCCCC1	none
CCCN(C)C[C@H]1Oc2ncc(-c3cccc(C(=O)N(C)C)c3)cc2C(=O)N([C@@H](C)CO)C[C@H]1C	none
COc1ccc(CNC(=O)C[C@H]2C=C[C@@H](NC(=O)Nc3ccc4c(c3)OCO4)[C@H](CO)O2)cc1	none
O=C(C[C@H]1CC[C@H]2[C@@H](COC[C@@H](O)CN2C(=O)c2cccnc2)O1)NCc1ccc(-c2ccccc2)cc1	none
c1ccc(-c2cc3c(N4CCN(c5ccccc5)CC4)ncnc3s2)cc1	none (no result: E-selectin induc)
COc1ccc(NC(=O)N2CCCCN3[C@H](C2)[C@H](c2ccc(-c4ccccc4C)cc2)[C@@H]3CO)cc1	DENV2 CPE rescue 27 (no result: Statin myotox sup)
Cc1ccc(S(=O)(=O)Nc2ccc3c(c2)CC(=O)N([C@@H](C)CO)C[C@@H](C)[C@H](CN(C)C(=O)Nc2ccccc2)O3)cc1	none (no result: E-selectin induc)
O=C(/C=C/c1ccc(Cl)c([N+](=O)[O-])c1)Nc1cccc(NC(=O)c2ccco2)c1	FGF22 binding 45 (no result: E-selectin induc, PglD DTNB)
CC#CC#Cc1cccc(=O)o1	Statin myotox sup 97
COC(=O)c1cn(NC(=O)Cn2nc([N+](=O)[O-])c(Br)c2C)c(=O)c2ccccc12	FGF22 binding 43 (no result: E-selectin induc, PglD DTNB)
Cc1ccc(S(=O)(=O)N[C@H]2C=C[C@H](CC(=O)N3CCc4ccccc4C3)O[C@@H]2CO)cc1	none
Cn1cnc(S(=O)(=O)N[C@H]2CC[C@H](CC(=O)NCC3CCCCC3)O[C@H]2CO)c1	DENV2 CPE rescue 79.6
Fc1ccc(CSc2nnc(CN3CCOCC3)n2-c2ccccc2)c(Cl)c1	Statin myotox sup 103 (no result: E-selectin induc, Xi reactivation, DENV2 CPE rescue, FGF22 binding)
O=C1N(Cc2cccc(Cl)c2)C[C@@H]2C[C@@H](c3cccn3-c3nccs3)N3CCC[C@@]123	none (no result: PglD DTNB)
N#C[C@H]1[C@@H](c2ccc(C#CC3CCCCC3)cc2)[C@H](CO)N1C(=O)Cc1ccccn1	none (no result: DENV2 CPE rescue)
COc1ccc(CCNC(=O)CSC2=NS(=O)(=O)c3ccccc3N2)cc1OC	DENV2 CPE rescue 81.7 (no result: E-selectin induc)
O=C(COC(=O)C1CCN(S(=O)(=O)c2cccc3cccnc23)CC1)c1ccc(F)cc1	Statin myotox sup 96 (no result: E-selectin induc, Xi reactivation, DENV2 CPE rescue, FGF22 binding)
CN1C(=O)c2cc(NC(=O)C3CCCCC3)ccc2OC[C@@H]2O[C@H](CC(=O)NC3CCCC3)CC[C@H]21	none
COc1cccc(C(=O)Nc2ccc3c(c2)C(=O)N(C)C[C@H](OC)[C@H](C)CN(CC2CC2)[C@H](C)CO3)c1	none
CC(=O)c1cc(C)c(OCc2cn(CC(=O)c3ccc(O)cc3)nn2)c(C)c1	none
C=CCn1c(=O)/c(=C/c2ccc(C)o2)s/c1=C(/C#N)C(=O)c1ccccc1	none (no result: E-selectin induc, Xi reactivation, DENV2 CPE rescue, FGF22 binding)
O=C(c1ccc2c(c1)OCO2)N1CC[C@@H]2[C@H](CO)Nc3ccc(-c4ccccc4)cc3[C@@H]21	DENV2 CPE rescue 23
CN(C)c1ccc2c(c1)[C@@H]1C[C@H](CC(=O)NCc3ccccc3F)O[C@H](CO)[C@@H]1O2	none (no result: Statin myotox sup, DENV2 CPE rescue, FGF22 binding, PglD DTNB)
O=C(/C=C/c1ccccn1)c1ccc(Br)cc1O	E-selectin induc 105.3 (no result: Statin myotox sup, PglD DTNB)
COc1ccc(CNCC(=O)Nc2cc(C)nn2-c2nc(C)cc(C)n2)cc1OC	FGF22 binding 43.6 (no result: Statin myotox sup, PglD DTNB)
COc1ccccc1CCNC(=O)/C(=C/c1cccnc1)NC(=O)c1ccccc1	E-selectin induc 52 (no result: PglD DTNB)
CNC[C@H]1Oc2ccc(NC(=O)NC(C)C)cc2CC(=O)N(C)C[C@H]1C	none (no result: Statin myotox sup, E-selectin induc, DENV2 CPE rescue, FGF22 binding, PglD DTNB)
C/C(CC(=O)Nc1ccc2c(c1)OCCO2)=N\NC(=O)COc1ccc(C)cc1	none (no result: E-selectin induc)
Cc1cc(C)cc(C(=O)NC(CC(N)=O)c2ccc(N3CCC(Cc4ccccc4)CC3)c([N+](=O)[O-])c2)c1 (stereo not given)	DENV2 CPE rescue 123
COc1ccc(S(=O)(=O)N2C[C@H](O)COC[C@@H]3O[C@H](CC(=O)N[C@@H]4CCN(Cc5ccccc5)C4)CC[C@H]32)cc1	none
O=S(=O)(c1cccc(C(F)(F)F)c1)N1CCN(CC(O)COCc2ccccc2)CC1 (stereo not given)	DENV2 CPE rescue 63
COC(=O)C1=C(C)N=C2SC(C)C(=O)N2C1c1ccc(C(=O)OC)cc1 (stereo not given)	none (no result: E-selectin induc, Xi reactivation, DENV2 CPE rescue, FGF22 binding)
CC/C=C/C(=O)N1CC2(CC(c3cccc(NC(=O)COc4ccc(Cl)cc4)c3)=NO2)C[C@H]1C(N)=O (stereo not given in full)	DENV2 CPE rescue 22 (no result: E-selectin induc)
COC(=O)CCC(=O)OC1(C)C(=O)C2=CN(Cc3ccc(OC)cc3)C(c3ccc(OC)cc3)=CC2=C(Br)C1=O (stereo not given)	DENV2 CPE rescue 23
COc1ccc(-c2sc3cc(OC)c(OC)cc3c2C#CC(C)(C)O)cc1	DENV2 CPE rescue 24
C#CCN1C(=O)C2C(C(=O)NC)C3C=CC2(O3)C1C(=O)NCc1ccc(OC)cc1 (stereo not given)	none (no result: E-selectin induc, Xi reactivation, DENV2 CPE rescue, FGF22 binding)
O=C(C/C=N/OCc1ccc(Cl)cc1)c1cnc(-c2ccccc2)s1	none (no result: E-selectin induc, Xi reactivation, DENV2 CPE rescue, FGF22 binding)
N#C[C@H]1[C@@H](c2ccc(C#Cc3ccccc3F)cc2)[C@H](CO)N1C(=O)C1CC1	none
CCCNC(=O)[C@@]1(C)c2ccccc2C(=O)N(Cc2ccccc2)[C@H]1c1ccc(CO)cc1	none (no result: Statin myotox sup, E-selectin induc, Xi reactivation)
C[C@@H]1CN([C@H](C)CO)S(=O)(=O)c2ccc(C#Cc3cccc(F)c3)cc2O[C@@H]1CN(C)C(=O)NC1CCCCC1	none
OCCN(CCCn1c(-c2ccncc2)nc2ccccc21)c1nc(CN2CCCCC2)cs1	Statin myotox sup 66
CCC(=O)N1CCc2cc(Br)cc(S(=O)(=O)CC(=O)OC)c21	Statin myotox sup 105 (no result: E-selectin induc, Xi reactivation, DENV2 CPE rescue, FGF22 binding)
C[C@H](CO)N1C[C@H](C)[C@H](CN(C)S(=O)(=O)c2ccc(Oc3ccccc3)cc2)OCc2cnnn2CCCC1=O	none
CCCC#Cc1ccc2c(c1)O[C@H](CN(C)C(=O)c1ccccc1)[C@H](C)CN([C@H](C)CO)S2(=O)=O	none
C[C@H](CO)N1C[C@H](C)[C@H](CN(C)C(=O)NC2CCCCC2)Oc2ccc(NS(=O)(=O)c3ccccc3)cc2C1=O	E-selectin induc 63
CCCC#Cc1ccc2c(c1)O[C@@H](CN(C)S(=O)(=O)c1cccc(F)c1)[C@H](C)CN([C@@H](C)CO)S2(=O)=O	DENV2 CPE rescue 29.6
Cc1ccc(S(=O)(=O)N(C)C[C@H]2OCCCC[C@@H](C)Oc3ccc(NS(=O)(=O)c4ccc(Cl)cc4)cc3C(=O)N([C@@H](C)CO)C[C@H]2C)cc1	none
O=C(Nc1cccc(C(=O)NC2CCCC2)c1)c1ccccc1	none (no result: E-selectin induc)
